Data published in ChEMBL document CHEMBL4033712, “Synthesis and biological evaluation of new C-12(α/β)-(N-) sulfamoyl-phenylamino-14-deoxy-andrographolide derivatives as potent anti-cancer agents” (Bioorg Med Chem Lett, 2017).

How the values were obtained:
Assay type in all cases: functional
RPMI-8226 = test: Growth inhibition of human RPMI8226 cells incubated for 48 hrs by sulforhodamine B assay; conditions: RPMI-8226, 48 h; for CC50: read-out: LC50 (the source's name)
Summary of the method: (§1)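 NCI 60 human tumour cell line panel, five-dose study at 0.01, 0.1, 1, 10 and 100 µM, 48 h incubation. Sulforhodamine B protein-binding dye end point. GI50 (50% decrease in net cell growth), TGI (total growth inhibition) and LC50 (net 50% loss of initial cells) read from log concentration versus % growth inhibition curves.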

IGROV-1 = test: Growth inhibition of human IGROV1 cells incubated for 48 hrs by sulforhodamine B assay; conditions: IGROV-1, 48 h; for CC50: read-out: LC50 (the source's name)
Summary of the method: (§2)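 NCI-60 five-dose screen at 0.01, 0.1, 1, 10 and 100 µM, 48 h incubation, sulforhodamine B end point. GI50 (50% decrease in net growth), TGI (total growth inhibition) and LC50 (net 50% loss of initial cells) taken from log concentration versus % growth inhibition curves.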

SF-539 [1] = test: Anticancer activity against human SF539 cells assessed as cell growth at 10 uM after 48 hrs by sulforhodamine B assay relative to control; conditions: SF-539, 48 h, read-out: Activity
Summary of the method: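 Single-dose NCI-60 panel screen: compound added at 10 µM and the culture incubated 48 h. The end point was read by protein staining with sulforhodamine B. The value is percent growth of treated cells relative to untreated control cells, reported as a mean graph across the panel.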

NCI-H23 = test: Growth inhibition of human NCI-H23 cells incubated for 48 hrs by sulforhodamine B assay; conditions: NCI-H23, 48 h; for CC50: read-out: LC50 (the source's name); summary of the method: as §2
HOP-62 = test: Growth inhibition of human HOP62 cells incubated for 48 hrs by sulforhodamine B assay; conditions: HOP-62, 48 h; for CC50: read-out: LC50 (the source's name); summary of the method: as §2
SN12C = test: Growth inhibition of human SN12C cells incubated for 48 hrs by sulforhodamine B assay; conditions: for CC50: read-out: LC50 (the source's name); summary of the method: as §1
DU-145 = test: Growth inhibition of human DU145 cells incubated for 48 hrs by sulforhodamine B assay; conditions: DU-145, 48 h; for CC50: read-out: LC50 (the source's name); summary of the method: as §2
SK-MEL-28 = test: Growth inhibition of human SK-MEL-28 cells incubated for 48 hrs by sulforhodamine B assay; conditions: SK-MEL-28, 48 h; summary of the method: as §1
MCF7 = test: Growth inhibition of human MCF7 cells incubated for 48 hrs by sulforhodamine B assay; conditions: MCF7, 48 h; summary of the method: as §2
COLO 205 = test: Growth inhibition of human COLO205 cells incubated for 48 hrs by sulforhodamine B assay; conditions: COLO 205, 48 h; for CC50: read-out: LC50 (the source's name); summary of the method: as §2
NCI/ADR-RES = test: Growth inhibition of human NCI/ADR-RES cells incubated for 48 hrs by sulforhodamine B assay; summary of the method: as §2
SK-MEL-5 = test: Growth inhibition of human SK-MEL-5 cells incubated for 48 hrs by sulforhodamine B assay; conditions: SK-MEL-5, 48 h; for CC50: read-out: LC50 (the source's name); summary of the method: as §1
HCC 2998 = test: Growth inhibition of human HCC2998 cells incubated for 48 hrs by sulforhodamine B assay; conditions: HCC 2998, 48 h; for CC50: read-out: LC50 (the source's name); summary of the method: as §2
MOLT-4 = test: Growth inhibition of human MOLT4 cells incubated for 48 hrs by sulforhodamine B assay; conditions: MOLT-4, 48 h; for CC50: read-out: LC50 (the source's name); summary of the method: as §2
NCI-H226 = test: Growth inhibition of human NCI-H226 cells incubated for 48 hrs by sulforhodamine B assay; conditions: NCI-H226, 48 h; summary of the method: as §2
MDA-MB-435 = test: Growth inhibition of human MDA-MB-435 cells incubated for 48 hrs by sulforhodamine B assay; conditions: MDA-MB-435, 48 h; for CC50: read-out: LC50 (the source's name); summary of the method: as §2
HCT-116 = test: Growth inhibition of human HCT116 cells incubated for 48 hrs by sulforhodamine B assay; conditions: HCT-116, 48 h; for CC50: read-out: LC50 (the source's name); summary of the method: as §2
HOP-92 = test: Growth inhibition of human HOP92 cells incubated for 48 hrs by sulforhodamine B assay; conditions: HOP-92, 48 h; for CC50: read-out: LC50 (the source's name); summary of the method: as §2
MDA-MB-231 = test: Growth inhibition of human MDA-MB-231 cells incubated for 48 hrs by sulforhodamine B assay; conditions: MDA-MB-231, 48 h; summary of the method: as §2
SF-268 = test: Growth inhibition of human SF268 cells incubated for 48 hrs by sulforhodamine B assay; conditions: SF-268, 48 h; for CC50: read-out: LC50 (the source's name); summary of the method: as §1
A549 = test: Growth inhibition of human A549/ATCC cells incubated for 48 hrs by sulforhodamine B assay; conditions: A549, 48 h; for CC50: read-out: LC50 (the source's name); summary of the method: as §2
SK-OV-3 = test: Growth inhibition of human SKOV3 cells incubated for 48 hrs by sulforhodamine B assay; conditions: SK-OV-3, 48 h; for CC50: read-out: LC50 (the source's name); summary of the method: as §1
SF-539 [2] = test: Growth inhibition of human SF539 cells incubated for 48 hrs by sulforhodamine B assay; conditions: SF-539, 48 h; for CC50: read-out: LC50 (the source's name); summary of the method: as §1
UACC-62 = test: Growth inhibition of human UACC62 cells incubated for 48 hrs by sulforhodamine B assay; conditions: UACC-62, 48 h; for CC50: read-out: LC50 (the source's name); summary of the method: as §1
KM12 = test: Growth inhibition of human KM12 cells incubated for 48 hrs by sulforhodamine B assay; conditions: KM12, 48 h; for CC50: read-out: LC50 (the source's name); summary of the method: as §2
SNB-75 = test: Growth inhibition of human SNB75 cells incubated for 48 hrs by sulforhodamine B assay; conditions: SNB-75, 48 h; for CC50: read-out: LC50 (the source's name); summary of the method: as §1
HCT-15 = test: Growth inhibition of human HCT15 cells incubated for 48 hrs by sulforhodamine B assay; conditions: HCT-15, 48 h; for CC50: read-out: LC50 (the source's name); summary of the method: as §2
UO-31 = test: Growth inhibition of human UO31 cells incubated for 48 hrs by sulforhodamine B assay; conditions: UO-31, 48 h; summary of the method: as §1

## C=C1CC[C@@H]2[C@](C)(COC(C)=O)[C@H](OC(C)=O)CC[C@@]2(C)[C@H]1CC(Nc1ccc(S(=O)(=O)Nc2cc(C)on2)cc1)C1=CCOC1=O (some centres undefined)
RPMI-8226
  GI50: 1.54 µM
  TGI: 5.42 µM
  CC50: > 100 µM
IGROV-1
  GI50: 2.36 µM
  TGI: 6.51 µM
  CC50: 76.2 µM
SF-539 [1]
  growth at 10 µM: 6.3%
NCI-H23
  GI50: 2.31 µM
  TGI: 5.9 µM
  CC50: 31.4 µM
HOP-62
  GI50: 8.88 µM
  TGI: 22.9 µM
  CC50: 56.9 µM
SN12C
  GI50: 1.73 µM
  TGI: 4.52 µM
  CC50: 20.7 µM
DU-145
  GI50: 2.43 µM
  TGI: 6.53 µM
  CC50: 23 µM
SK-MEL-28
  GI50: 2.02 µM
  LC50 (50% net cell kill): 9.2 µM
  TGI: 4.31 µM
MCF7
  GI50: 0.59 µM
  TGI: 2.76 µM
COLO 205
  GI50: 1.97 µM
  TGI: 4.34 µM
  CC50: 9.55 µM
NCI/ADR-RES
  GI50: 2.41 µM
  LC50 (concentration giving net 50% loss of initial cells): > 100 µM
  TGI: 12 µM
SK-MEL-5
  GI50: 2.11 µM
  TGI: 4.65 µM
  CC50: 11.7 µM
HCC 2998
  GI50: 2.14 µM
  TGI: 4.05 µM
  CC50: 7.64 µM
MOLT-4
  GI50: 2.12 µM
  TGI: 6.39 µM
  CC50: > 100 µM
NCI-H226
  GI50: 1.81 µM
  TGI: 3.85 µM
MDA-MB-435
  GI50: 1.74 µM
  TGI: 4.37 µM
  CC50: 12.5 µM
HCT-116
  GI50: 1.12 µM
  TGI: 2.39 µM
  CC50: 5.1 µM
HOP-92
  GI50: 3.07 µM
  TGI: 8 µM
  CC50: 28 µM
MDA-MB-231
  GI50: 2.22 µM
  LC50 (concentration giving net 50% loss of initial cells): 17.1 µM
  TGI: 5.11 µM
SF-268
  GI50: 2.35 µM
  TGI: 6.11 µM
  CC50: 32.9 µM
A549
  GI50: 4.75 µM
  TGI: 15.4 µM
  CC50: 42.2 µM
SK-OV-3
  GI50: 11 µM
  TGI: 23.1 µM
  CC50: 48.6 µM
SF-539 [2]
  GI50: 1.59 µM
  TGI: 3.06 µM
  CC50: 5.89 µM
UACC-62
  GI50: 2.13 µM
  TGI: 7.06 µM
  CC50: 30.5 µM
KM12
  GI50: 1.83 µM
  TGI: 3.69 µM
  CC50: 7.42 µM
SNB-75
  GI50: 2.03 µM
  TGI: 11.5 µM
  CC50: 33.9 µM
HCT-15
  GI50: 1.5 µM
  TGI: 3.83 µM
  CC50: 9.74 µM
UO-31
  GI50: 1.69 µM
  LC50 (concentration giving net 50% loss of initial cells): 7.33 µM
  TGI: 3.52 µM

## C=C1CC[C@@H]2[C@](C)(COC(C)=O)[C@H](OC(C)=O)CC[C@@]2(C)[C@H]1CC(Nc1ccc(S(=O)(=O)Nc2ccc(Cl)nn2)cc1)C1=CCOC1=O (some centres undefined)
RPMI-8226
  GI50: 0.44 µM
  TGI: 3.04 µM
  CC50: > 100 µM
IGROV-1
  GI50: 2.08 µM
  TGI: 5 µM
  CC50: 18.3 µM
NCI-H23
  GI50: 2.06 µM
  TGI: 5.35 µM
  CC50: 43.2 µM
HOP-62
  GI50: 1.46 µM
  TGI: 2.99 µM
  CC50: 6.12 µM
SN12C
  GI50: 1.25 µM
  TGI: 3.66 µM
  CC50: 12.7 µM
DU-145
  GI50: 1.7 µM
  TGI: 3.45 µM
  CC50: 7.02 µM
SK-MEL-28
  GI50: 1.68 µM
  LC50 (50% net cell kill): 7.13 µM
  TGI: 3.46 µM
MCF7
  GI50: 0.78 µM
  TGI: 2.9 µM
COLO 205
  GI50: 1.46 µM
  TGI: 3.16 µM
  CC50: 6.86 µM
NCI/ADR-RES
  GI50: 1.87 µM
  LC50 (concentration giving net 50% loss of initial cells): > 100 µM
  TGI: 6.2 µM
SK-MEL-5
  GI50: 1.6 µM
  TGI: 3.13 µM
  CC50: 6.13 µM
HCC 2998
  GI50: 1.84 µM
  TGI: 3.86 µM
  CC50: 8.08 µM
MOLT-4
  GI50: 1.96 µM
  TGI: > 100 µM
  CC50: > 100 µM
NCI-H226
  GI50: 1.67 µM
  TGI: 3.3 µM
MDA-MB-435
  GI50: 1.4 µM
  TGI: 3.17 µM
  CC50: 7.16 µM
HCT-116
  GI50: 1.08 µM
  TGI: 2.32 µM
  CC50: 4.96 µM
HOP-92
  GI50: 2.7 µM
  TGI: 7.89 µM
  CC50: 27.5 µM
MDA-MB-231
  GI50: 1.9 µM
  LC50 (concentration giving net 50% loss of initial cells): 8.27 µM
  TGI: 3.96 µM
SF-268
  GI50: 1.8 µM
  TGI: 3.67 µM
  CC50: 7.51 µM
A549
  GI50: 2.96 µM
  TGI: 10.7 µM
  CC50: 40.9 µM
SK-OV-3
  GI50: 4.05 µM
  TGI: 12.3 µM
  CC50: 35 µM
SF-539 [2]
  GI50: 1.23 µM
  TGI: 2.63 µM
  CC50: 5.62 µM
UACC-62
  GI50: 1.49 µM
  TGI: 3.86 µM
  CC50: 10 µM
KM12
  GI50: 1.7 µM
  TGI: 3.49 µM
  CC50: 7.16 µM
SNB-75
  GI50: 1.44 µM
  TGI: 5.9 µM
  CC50: 24.3 µM
HCT-15
  GI50: 0.88 µM
  TGI: 2.3 µM
  CC50: 5.51 µM
UO-31
  GI50: 1.45 µM
  LC50 (concentration giving net 50% loss of initial cells): 5.73 µM
  TGI: 2.88 µM
